Screening results: PubChem BioAssay, Broad Institute
Beta apoptosis: beta cell apoptosis inhibition. actives 0.8% (n = 300,000). INS-1E cytokine-induced death, ATP luminescence, 48 h; percent of positive-control rescue, neutral wells zero. protection from apoptosis, % (concentration not given with the values);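 active = Every replicate reaches about 75%, or at least half do and their mean reaches it too, limit read from the data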;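 note: higher means more ATP so stronger rescue from cytokine killing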
CSC inhib: cancer stem cell inhibition | cancer stem cell-like cells viability, luminescence | inhibition, % at 7.5 µM | actives 1.1% (n = 300,000) | AID 2717; in the data active = inhibition above about 75%; tested in HMLE shEcad cells
T cruzi repl: T. cruzi replication inhibition. T. cruzi beta-gal in NIH3T3, luminescence, 90 h. inhibition, % (concentration not given with the values). actives 1.4% (n = 300,000);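 active = mean inhibition across valid replicates above about 55%, limit read from the data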;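 note: signal also drops with host cell toxicity which is not excluded here; higher percent means less beta-gal luminescence so fewer parasites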
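System: NIH/3T3 fibroblasts plus reporter T. cruzi. Medium: DMEM plus 2% FBS. Probe or stimulus: 5000 reporter trypomastigotes per well. Compound: single 50 nL compound addition per well in DMSO. Incubation: co-culture of at least 90 h after 3 h attachment. Detection: GalScreen β-gal luminescence, detergent lysis, 60 min. Evaluation: parasite load inhibition, %.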
SKKanGAS inh: SKKanGAS growth inhibition; S. pyogenes SKKanGAS, kanamycin growth, BacTiter-Glo, 6 h; inhibition, % at 7.5 µM; actives 1.3% (n = 300,000); AID 1662;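 active = mean replicate score, as percent of positive control median, at least 50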;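 note: strain carries kanamycin resistance gene driven by streptokinase promoter and grows in 40 µg/ml kanamycin; loss of luminescence reflects streptokinase promoter inhibition or plain growth inhibition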
PfHsp90 yeast 2: reduces growth (ATP signal) of yeast expressing P. falciparum Hsp90; S. cerevisiae expressing PfHsp90, BacTiter-Glo ATP, 48 h; yeast lacking PDR1 and PDR3 efflux regulators; inhibition, % at 9.4 µM; actives 0.32% (n = 310,000); AID 504621;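 active = every replicate shows inhibition above about 80%, whatever the replicate mean, limit read from the data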
HIF activator: HIF pathway transcriptional activation. U2OS HRE-luciferase reporter, luminescence; normalized: DMSO 0%, desferrioxamine 100%. activation, % at 7.5 µM (by protocol). actives 0.32% (n = 300,000). AID 1910;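 active = mean activation of at least 10% of the iron chelator positive control signal, with at least half of replicates also reaching 10%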
Numbers stand for hits. The list is not random: actives were taken first. Their share in the collection is about 3.6%.

Screening COc1ccc(C2NCCc3c2[nH]c2ccccc32)cc1CSc1nc2ccccc2s1 (stereo not drawn) returned Beta apoptosis inactive, CSC inhib 116, T cruzi repl inactive, SKKanGAS inh inactive, PfHsp90 yeast 2 inactive and HIF activator inactive.
Screening COc1cccc2sc(N3CCN(C(=O)c4ccc([N+](=O)[O-])o4)CC3)nc12 returned Beta apoptosis inactive, CSC inhib inactive, T cruzi repl inactive, SKKanGAS inh inactive, PfHsp90 yeast 2 inactive and HIF activator inconclusive.
Screening CCCCNc1c(-c2ccc(OC)c(Sc3ccc(OC)cc3)c2)nc2cnccn12 returned Beta apoptosis inactive and PfHsp90 yeast 2 inactive.
Screening Cc1ccc(-c2nnc(Nc3ccc(CC(N)=O)cc3)c3ccccc23)cc1S(N)(=O)=O returned Beta apoptosis inactive, CSC inhib inactive, T cruzi repl inactive, SKKanGAS inh inactive, PfHsp90 yeast 2 inactive and HIF activator inactive.
Screening Cc1ccnc(NC(c2ccccc2)c2ccc3cccnc3c2O)c1 (stereo not drawn) returned PfHsp90 yeast 2 inactive.
`CS(=O)(=O)c1ccc(S(=O)CC(=O)OCc2ccccc2)c([N+](=O)[O-])c1` (stereo not drawn) gave T cruzi repl 56, SKKanGAS inh inactive, PfHsp90 yeast 2 inactive and HIF activator inactive.
`Clc1cccc(Nc2nc(-c3ccncc3)cs2)c1` gave Beta apoptosis inactive, CSC inhib inconclusive, T cruzi repl 66, SKKanGAS inh inactive, PfHsp90 yeast 2 inactive and HIF activator inactive.
CC(=O)c1ccc(N2CCN(c3ccccc3O)CC2)c([N+](=O)[O-])c1 was read as Beta apoptosis inactive, CSC inhib inactive, T cruzi repl inactive, SKKanGAS inh inactive, PfHsp90 yeast 2 inactive and HIF activator inactive.
For CCC(C)Sc1cccc(-c2nc3ccc(C)cn3c2NCc2ccccc2)c1 (stereo not drawn) the results were Beta apoptosis inconclusive, CSC inhib 125, T cruzi repl inactive, SKKanGAS inh 67, PfHsp90 yeast 2 inactive and HIF activator inactive.
For O=C(O)CC/C(=N/Nc1ccc([N+](=O)[O-])cc1)C(=O)O the results were Beta apoptosis inactive, CSC inhib inactive, T cruzi repl inactive, SKKanGAS inh inactive, PfHsp90 yeast 2 100.3 and HIF activator inactive.
`CCOc1ccc(C(C)=O)cc1COC(=O)CNC(=O)C12CC3CC(CC(C3)C1)C2` gave Beta apoptosis inactive, CSC inhib inactive and PfHsp90 yeast 2 inactive.
CC(NC(=O)C1CCN(C(=O)c2ccc(F)cc2)CC1)c1ccc(S(N)(=O)=O)cc1 (stereo not drawn) was read as Beta apoptosis inactive, CSC inhib inactive and PfHsp90 yeast 2 inactive.
For CC1=NN(c2ccccc2)C(=O)/C1=C/c1c(O)n(-c2ccc(F)c(Cl)c2)[nH]c1=O the results were Beta apoptosis inactive, CSC inhib 103, T cruzi repl inactive, SKKanGAS inh 72 and HIF activator inactive.
COc1ccc2[nH]c3c(c2c1)CCN1C(=O)C(CC(=O)NCCCn2ccnc2)C[C@H](C(=O)N2CCCCC2)[C@@]31CCc1ccccc1 (stereo partly drawn) was read as PfHsp90 yeast 2 inactive.
CSCCC(NC(=O)c1cccc([N+](=O)[O-])c1)C(=O)OCC(=O)N1CCCC1=O (stereo not drawn) was read as Beta apoptosis inactive, CSC inhib inactive, T cruzi repl inactive, SKKanGAS inh inactive, PfHsp90 yeast 2 inactive and HIF activator inactive.
`C[C@H](NC(=O)c1nc[nH]c1C(=O)NC1CCNCC1)C(=O)OCc1ccccc1` gave Beta apoptosis inactive and CSC inhib inactive.
O=C(Nc1nc(=S)ss1)c1ccc(Cl)cc1Cl was read as Beta apoptosis inactive, T cruzi repl inactive, SKKanGAS inh 52 and HIF activator inactive.
`CC(=O)N1N=C(c2ccccc2)OC1c1ccc([N+](=O)[O-])s1` (stereo not drawn) gave Beta apoptosis inactive, CSC inhib inactive, T cruzi repl 84, SKKanGAS inh inactive, PfHsp90 yeast 2 127 and HIF activator inactive.
Screening Cc1ccc(Nc2nc(NCc3ccco3)c3ccccc3n2)cc1 returned Beta apoptosis 76, CSC inhib inactive, T cruzi repl 66, SKKanGAS inh inactive, PfHsp90 yeast 2 inactive and HIF activator inactive.
`CCOC(=O)/C=C1\NC2(CCCCC2)Cc2cc(OC)c(OC)cc21` gave Beta apoptosis inactive, CSC inhib inactive, T cruzi repl 59.8, SKKanGAS inh inactive, PfHsp90 yeast 2 inactive and HIF activator inactive.
`CC(C)(Cc1ccccc1)/[N+]([O-])=C\c1ccccc1` gave Beta apoptosis inactive, CSC inhib inactive, T cruzi repl inactive, SKKanGAS inh inactive, PfHsp90 yeast 2 inactive and HIF activator inactive.
For N#Cc1c(NC(=O)c2ccc(Cn3cc(Br)cn3)o2)sc2c1CCCCC2 the results were Beta apoptosis inactive, CSC inhib 106, T cruzi repl inactive, SKKanGAS inh inactive, PfHsp90 yeast 2 inactive and HIF activator inactive.
Screening COc1ccc([C@H]2CC(=O)C=C(c3ccnc4ccc(Cl)cc34)C2)cc1 returned Beta apoptosis 89, CSC inhib inactive and PfHsp90 yeast 2 inactive.
For Cn1cc(CCCC(=O)NCc2ccc(F)cc2)c2ccccc21 the results were Beta apoptosis inactive, CSC inhib inactive, T cruzi repl inactive, SKKanGAS inh inactive, PfHsp90 yeast 2 inactive and HIF activator inactive.
For CCCn1c(NC(=O)c2ccc(C)cc2)nc2ccccc21 the results were Beta apoptosis inactive, CSC inhib inactive, T cruzi repl inactive, SKKanGAS inh inactive, PfHsp90 yeast 2 inactive and HIF activator inactive.
Cn1nc([N+](=O)[O-])nc1Sc1nnnn1-c1ccc(C(=O)O)cc1 was read as Beta apoptosis inactive, CSC inhib inactive, T cruzi repl inactive, SKKanGAS inh inactive, PfHsp90 yeast 2 inactive and HIF activator inactive.
For O=C1c2ccccc2C(=O)N1CC#CCN1CCN(C(c2ccccc2)c2ccccc2)CC1 the results were Beta apoptosis inactive, CSC inhib 96, T cruzi repl inactive, SKKanGAS inh inactive, PfHsp90 yeast 2 inactive and HIF activator inactive.
`COc1ccccc1CN(C)C(=O)C(c1ccccc1)c1ccccc1` gave Beta apoptosis inactive, CSC inhib inactive, T cruzi repl inactive, SKKanGAS inh inactive, PfHsp90 yeast 2 inactive and HIF activator inactive.
For COc1ccc(-c2cc(CCC(=O)N3CCN(c4cc(C)ccc4C)CC3)on2)cc1 the results were PfHsp90 yeast 2 inactive.
`CC(C)COc1ccc(-c2nn(-c3ccccc3)cc2/C=C2/SC(=S)N(CC(=O)O)C2=O)cc1` gave Beta apoptosis inactive, CSC inhib active, T cruzi repl inactive, SKKanGAS inh 72, PfHsp90 yeast 2 inactive and HIF activator inactive.
